We go through 18 compounds from ChEMBL document CHEMBL3120153, “Novel Quinoline-Based P2-P4 Macrocyclic Derivatives As Pan-Genotypic HCV NS3/4a Protease Inhibitors” (ACS Med Chem Lett, 2014).

Series [1] deals with NS3 protease (Hepatitis C virus subtype 1b, UniProt Q0ZMF1, A156T). Nature of the series: Inhibition of Hepatitis C virus genotype 1b NS3/4A protease A156T mutant assessed as substrate cleavage using Ac-C(Eu)DDMEEAbu(COO)ASK(QSY7)-amide as substrate incubated for 30 mins prior to substrate addition by time-resolved fluorescence assay.
Series [2] deals with NS3 protease (Hepatitis C virus subtype 1b, UniProt Q0ZMF1, R155K). Nature of the series: Inhibition of Hepatitis C virus genotype 1b NS3/4A protease R155K mutant assessed as substrate cleavage using Ac-C(Eu)DDMEEAbu(COO)ASK(QSY7)-amide as substrate incubated for 30 mins prior to substrate addition by time-resolved fluorescence assay.
The target in series [3] is NS3 protease (Hepatitis C virus subtype 1b, UniProt Q0ZMF1, A156V). Nature of the series: Inhibition of Hepatitis C virus genotype 1b NS3/4A protease A156V mutant assessed as substrate cleavage using Ac-C(Eu)DDMEEAbu(COO)ASK(QSY7)-amide as substrate incubated for 30 mins prior to substrate addition by time-resolved fluorescence assay.
In series [4] the target is NS3 protease (Hepatitis C virus subtype 1b, UniProt Q0ZMF1, D168Y). As to the kind of experiment: Inhibition of Hepatitis C virus genotype 1b NS3/4A protease D168Y mutant assessed as substrate cleavage using Ac-C(Eu)DDMEEAbu(COO)ASK(QSY7)-amide as substrate incubated for 30 mins prior to substrate addition by time-resolved fluorescence assay.
Series [5] can be described thus: Inhibition of Hepatitis C virus genotype 1b NS3/4A protease assessed as substrate cleavage using Ac-C(Eu)DDMEEAbu(COO)ASK(QSY7)-amide as substrate incubated for 30 mins prior to substrate addition by time-resolved fluorescence assay. Details: species or system Hepatitis C virus subtype 1b.
Series [6] is described as follows: Inhibition of Hepatitis C virus genotype 3a NS3/4A protease assessed as substrate cleavage using Ac-C(Eu)DDMEEAbu(COO)ASK(QSY7)-amide as substrate incubated for 30 mins prior to substrate addition by time-resolved fluorescence assay. Details: species or system Hepatitis C virus subtype 3a.
Series [7] in a line: AUC in rat at 5 mg/kg, po. The format is ADME, organism-based. Details: dose 5 mg/kg, route oral. The settings on record: plasma. Put shortly: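 Rats were dosed orally at 5 mg/kg, with the compound given in methyl cellulose vehicle.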

Usually IC50 stands for the point on the concentration scale where inhibition reaches its midpoint. Regarding `C=C[C@@H]1C[C@]1(NC(=O)[C@@H]1C[C@@H]2CN1C(=O)[C@H](C1CCCCC1)NC(=O)O[C@@H]1C[C@H]1CCCCCc1c(nc3ccccc3c1OC1CCN(CCF)CC1)O2)C(=O)NS(=O)(=O)C1(C)CC1`, the IC50 in series [1] came out at 2.15 nM; in series [2], 0.13 nM; in series [3] it was 1.67 nM; in series [4], 1.3 nM; in series [5] it was 0.01 nM; in series [6], 2.13 nM.
As for `C=C[C@@H]1C[C@]1(NC(=O)[C@@H]1C[C@@H]2CN1C(=O)[C@H](C1CCCCC1)NC(=O)O[C@@H]1C[C@H]1CCCCCc1c(nc3ccccc3c1OC1CCN(C(=O)OC(C)(C)C)CC1)O2)C(=O)NS(=O)(=O)C1(C)CC1`, the IC50 in series [1] was 21.1 nM; in series [2], 1.31 nM; in series [3], 14.5 nM; in series [4], 13.5 nM; in series [5], 0.16 nM; in series [6] it was 191 nM.
The AUC is concentration integrated over time. A higher AUC goes with more exposure. `C=C[C@@H]1C[C@]1(NC(=O)[C@@H]1C[C@@H]2CN1C(=O)[C@H](C1CCCCC1)NC(=O)O[C@@H]1C[C@H]1CCCCCc1c(nc3ccccc3c1OCCCN1CCN(C)CC1)O2)C(=O)NS(=O)(=O)C1(C)CC1`: the concentration for half-maximal inhibition (IC50) in series [1] was 0.5 nM; in series [2], 0.05 nM; in series [3], 0.26 nM; in series [4], 0.38 nM; in series [5], 0.01 nM; in series [6] it was 1.15 nM. The same compound registered an AUC in series [7] of 0.1 µM·h.
Take `C=C[C@@H]1C[C@]1(NC(=O)[C@@H]1C[C@@H]2CN1C(=O)[C@H](C(C)(C)C)NC(=O)O[C@@H]1C[C@H]1CCCCCc1c(nc3ccccc3c1O[C@H]1C[C@H]3CC[C@@H](C1)N3CCOC)O2)C(=O)NS(=O)(=O)C1(C)CC1`: the 50% inhibitory concentration (IC50) in series [1] was found to be 0.48 nM; in series [2] it was 0.02 nM; in series [3], 0.71 nM; in series [4] it was 0.06 nM; in series [5], 0.01 nM; in series [6], 0.14 nM.
On to `C=C[C@@H]1C[C@]1(NC(=O)[C@@H]1C[C@@H]2CN1C(=O)[C@H](C1CCCCC1)NC(=O)O[C@@H]1C[C@H]1CCCCCc1c(nc3ccccc3c1OC1CCN(CCOC(F)(F)F)CC1)O2)C(=O)NS(=O)(=O)C1(C)CC1`, for which the IC50 in series [1] is 1.32 nM; in series [2], 0.15 nM; in series [3], 1.58 nM; in series [4], 0.48 nM; in series [5] it was 0.15 nM; in series [6], 1.22 nM.
With `C=C[C@@H]1C[C@]1(NC(=O)[C@@H]1C[C@@H]2CN1C(=O)[C@H](C1CCCCC1)NC(=O)O[C@@H]1C[C@H]1CCCCCc1c(nc3ccccc3c1OC1CCN(CCOC)CC1)O2)C(=O)NS(=O)(=O)C1(C)CC1`, the concentration for half-maximal inhibition (IC50) in series [1] came out at 1.96 nM; in series [2], 0.18 nM; in series [3] it was 1.46 nM; in series [4], 0.15 nM; in series [5], 0.02 nM; in series [6], 1.32 nM.
`C=C[C@@H]1C[C@]1(NC(=O)[C@@H]1C[C@@H]2CN1C(=O)[C@H](C1CCCCC1)NC(=O)O[C@@H]1C[C@H]1CCCCCc1c(nc3ccccc3c1OCCCNC1CC(F)(F)C1)O2)C(=O)NS(=O)(=O)C1(C)CC1`: the half-maximal inhibitory concentration (IC50) in series [1] came out at 0.53 nM; in series [2], 0.18 nM; in series [3] it was 0.38 nM; in series [4], 0.32 nM; in series [5], 0.01 nM; in series [6], 2 nM.
As for `C=C[C@@H]1C[C@]1(NC(=O)[C@@H]1C[C@@H]2CN1C(=O)[C@H](C1CCCCC1)NC(=O)O[C@@H]1C[C@H]1CCCCCc1c(nc3ccccc3c1O[C@H]1C[C@H]3CC[C@@H](C1)N3)O2)C(=O)NS(=O)(=O)C1(C)CC1`, the IC50 in series [1] was 0.08 nM; in series [2] it was 0.02 nM; in series [3] it was 0.13 nM; in series [4] it was 0.05 nM; in series [5], 0.01 nM; in series [6] it was 0.11 nM.
For `C=C[C@@H]1C[C@]1(NC(=O)[C@@H]1C[C@@H]2CN1C(=O)[C@H](C1CCCCC1)NC(=O)O[C@@H]1C[C@H]1CCCCCc1c(nc3ccccc3c1OCCCN1CC(F)C1)O2)C(=O)NS(=O)(=O)C1(C)CC1`, the IC50 in series [1] is 1.95 nM; in series [2] it was 0.16 nM; in series [3], 0.97 nM; in series [4], 0.79 nM; in series [5], 0.02 nM; in series [6], 4.45 nM.
In the case of `C=C[C@@H]1C[C@]1(NC(=O)[C@@H]1C[C@@H]2CN1C(=O)[C@H](C1CCCCC1)NC(=O)O[C@@H]1C[C@H]1CCCCCc1c(nc3ccccc3c1OC1CCN(CCS(C)(=O)=O)CC1)O2)C(=O)NS(=O)(=O)C1(C)CC1`, the IC50 in series [1] turned out to be 5.21 nM; in series [2], 0.21 nM; in series [3], 3.76 nM; in series [4] it was 2.1 nM; in series [5], 0.02 nM; in series [6], 5.18 nM.
In the case of `C=C[C@@H]1C[C@]1(NC(=O)[C@@H]1C[C@@H]2CN1C(=O)[C@H](C1CCCCC1)NC(=O)O[C@@H]1C[C@H]1CCCCCc1c(nc3ccccc3c1OCCCN1CC(F)(F)C1)O2)C(=O)NS(=O)(=O)C1(C)CC1`, the IC50 was 3.75 nM in series [1]; 0.5 nM in series [2]; 1.3 nM in series [3]; 2 nM in series [4]; 0.03 nM in series [5]; 7.55 nM in series [6].
In the case of `C=C[C@@H]1C[C@]1(NC(=O)[C@@H]1C[C@@H]2CN1C(=O)[C@H](C1CCCCC1)NC(=O)O[C@@H]1C[C@H]1CCCCCc1c(nc3ccccc3c1OC1CCN(CC(F)(F)F)CC1)O2)C(=O)NS(=O)(=O)C1(C)CC1`, the IC50 in series [1] is 26.1 nM; in series [2] it was 3.4 nM; in series [3], 27.2 nM; in series [4] it was 12.9 nM; in series [5], 0.4 nM; in series [6], 104 nM.
Consider `C=C[C@@H]1C[C@]1(NC(=O)[C@@H]1C[C@@H]2CN1C(=O)[C@H](C(C)(C)C)NC(=O)O[C@@H]1C[C@H]1CCCCCc1c(nc3ccccc3c1O[C@@H]1C[C@H]3CC[C@@H](C1)N3CC)O2)C(=O)NS(=O)(=O)C1(C)CC1`, for which the 50% inhibitory concentration (IC50) was found to be 0.46 nM in series [1]; 0.12 nM in series [2]; 0.41 nM in series [3]; 0.57 nM in series [4]; 0.02 nM in series [5]; 1.2 nM in series [6].
As to `C=C[C@@H]1C[C@]1(NC(=O)[C@@H]1C[C@@H]2CN1C(=O)[C@H](C1CCCCC1)NC(=O)O[C@@H]1C[C@H]1CCCCCc1c(nc3ccccc3c1OCCCN1CCOCC1)O2)C(=O)NS(=O)(=O)C1(C)CC1`, the IC50 in series [1] came out at 3.09 nM; in series [2] it was 0.27 nM; in series [3], 0.98 nM; in series [4], 1.01 nM; in series [5] it was 0.01 nM; in series [6], 1.9 nM.
For the compound `C=C[C@@H]1C[C@]1(NC(=O)[C@@H]1C[C@@H]2CN1C(=O)[C@H](C1CCCCC1)NC(=O)O[C@@H]1C[C@H]1CCCCCc1c(nc3ccccc3c1OCCCNC1CCC1)O2)C(=O)NS(=O)(=O)C1(C)CC1`, the concentration for half-maximal inhibition (IC50) in series [1] worked out at 0.4 nM; in series [2] it was 0.1 nM; in series [3], 0.3 nM; in series [4], 0.3 nM; in series [5], 0.02 nM; in series [6] it was 1.2 nM.
Consider `C=C[C@@H]1C[C@]1(NC(=O)[C@@H]1C[C@@H]2CN1C(=O)[C@H](C(C)(C)C)NC(=O)O[C@@H]1C[C@H]1CCCCCc1c(nc3ccccc3c1O[C@@H]1C[C@H]3CC[C@@H](C1)N3CCOC)O2)C(=O)NS(=O)(=O)C1(C)CC1`, for which the IC50 in series [1] stood at 1.25 nM; in series [2], 0.28 nM; in series [3], 0.86 nM; in series [4] it was 1.45 nM; in series [5] it was 0.02 nM; in series [6], 4.7 nM.
For the compound `C=C[C@@H]1C[C@]1(NC(=O)[C@@H]1C[C@@H]2CN1C(=O)[C@H](C1CCCCC1)NC(=O)O[C@@H]1C[C@H]1CCCCCc1c(nc3ccccc3c1OC1CCOCC1)O2)C(=O)NS(=O)(=O)C1(C)CC1`, the half-inhibitory concentration (IC50) turned out to be 4.1 nM in series [1]; 0.26 nM in series [2]; 3.4 nM in series [3]; 2.07 nM in series [4]; 0.03 nM in series [5]; 11 nM in series [6].
As for `C=C[C@@H]1C[C@]1(NC(=O)[C@@H]1C[C@@H]2CN1C(=O)[C@H](C1CCCCC1)NC(=O)O[C@@H]1C[C@H]1CCCCCc1c(nc3ccccc3c1O[C@H]1C[C@H]3CC[C@@H](C1)N3CCOC)O2)C(=O)NS(=O)(=O)C1(C)CC1`, the IC50 is 0.35 nM in series [1]; 0.05 nM in series [2]; 0.36 nM in series [3]; 0.19 nM in series [4]; 0.02 nM in series [5]; 0.28 nM in series [6].
